Data: ChEMBL document CHEMBL3525918, “Utility of drug depletion-time profiles in isolated hepatocytes for accessing hepatic uptake clearance: identifying rate-limiting steps and role of passive processes” (Drug Metab Dispos, 2012)

Tests used:
[1] = Drug metabolism in Sprague-Dawley rat hepatocytes assessed per 10^6 cells at 0.1 to 10 uM up to 90 mins by conventional assay; format: ADME, cell-based, Hepatocyte
Summary of the method: (§1)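 Fresh rat hepatocytes from collagenase perfusion (viability >85%), three independent preparations. Drug at final 0.1–10 µM in Williams' medium E, 0.5% methanol, preincubated 5 min at 37°C, then mixed with hepatocytes (final 0.1–1 x 10^6 cells/mL) and shaken at 37°C. Ten time points up to 90 min, terminated by snap-freezing the whole cell-plus-medium matrix. LC-MS/MS quantitation; mono- or biexponential depletion fit gives kdep.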

[2] = Drug metabolism in Sprague-Dawley rat hepatocytes assessed per 10^6 cells at 0.1 to 10 uM up to 90 mins by media-loss method; format: ADME, cell-based, Hepatocyte
Summary of the method: (§2)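 Freshly isolated rat hepatocytes (collagenase perfusion, >85% viable, three preparations), incubated with drug at final 0.1–10 µM at 37°C, 0.1–1 x 10^6 cells/mL, 0.5% methanol, alongside the whole-matrix assay. At time points up to 90 min the incubation was centrifuged 30 sec at 7000g, and the supernatant medium was snap-frozen and analysed by LC-MS/MS. Loss of drug from the medium was fitted mono- or biexponentially.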

[3] = Apparent intrinsic clearance in Sprague-Dawley rat hepatocytes assessed per 10^6 cells at 0.1 to 10 uM up to 90 mins by conventional assay; format: ADME, cell-based, Hepatocyte; conditions: read-out: CLH(app); summary of the method: as §1
[4] = (§3) Apparent intrinsic clearance in Sprague-Dawley rat hepatocytes assessed per 10^6 cells at 0.1 to 10 uM up to 90 mins by media-loss method; format: ADME, cell-based, Hepatocyte; conditions: Sprague-Dawley, read-out: CLH(app); summary of the method: as §2
Hepatocyte = assay: as §3; format: ADME, cell-based; conditions: 1.5 h, 10 µM; summary of the method: as §2

Structure (SMILES) | Km at 1.5 h, up to 10 µM [1] [µM] | Km at 1.5 h, up to 10 µM [2] [µM] | hepatocyte CLint at up to 10 µM [3] [µL/min/1e6 cells] | hepatocyte CLint at up to 10 µM [4] [µL/min/1e6 cells] | CLH(app) (Hepatocyte) [uL/min/10^6cells]
CC[C@H]1OC(=O)[C@H](C)[C@@H](O[C@H]2C[C@@](C)(OC)[C@@H](O)[C@H](C)O2)[C@H](C)[C@@H](O[C@@H]2O[C@H](C)C[C@H](N(C)C)[C@H]2O)[C@](C)(OC)C[C@@H](C)C(=O)[C@H](C)[C@@H](O)[C@]1(C)O [CLARITHROMYCIN] | – | – | 46 | 68 | –
CC[C@H]1OC(=O)[C@H](C)[C@@H](O[C@H]2C[C@@](C)(OC)[C@@H](O)[C@H](C)O2)[C@H](C)[C@@H](O[C@@H]2O[C@H](C)C[C@H](N(C)C)[C@H]2O)[C@](C)(O)C[C@@H](C)C(=O)[C@H](C)[C@@H](O)[C@]1(C)O [ERYTHROMYCIN] | 3.5 | 5.5 | 26 | 35 | –
O=C(O)C[C@H](O)C[C@H](O)/C=C/c1c(C2CC2)nc2ccccc2c1-c1ccc(F)cc1 [PITAVASTATIN] | – | 13 | 7.1 | – | 1705
CCOc1cc(CC(=O)N[C@@H](CC(C)C)c2ccccc2N2CCCCC2)ccc1C(=O)O [REPAGLINIDE] | – | – | 49.9 | 49.3 | –
CC(C)c1nc(N(C)S(C)(=O)=O)nc(-c2ccc(F)cc2)c1/C=C/[C@@H](O)C[C@@H](O)CC(=O)O [ROSUVASTATIN] | – | – | 3.3 | 1660 | –

Results, then the compound that gave them:

Km at 1.5 h, up to 10 µM [1] [µM] | Km at 1.5 h, up to 10 µM [2] [µM] | hepatocyte CLint at up to 10 µM [3] [µL/min/1e6 cells] | hepatocyte CLint at up to 10 µM [4] [µL/min/1e6 cells] | CLH(app) (Hepatocyte) [uL/min/10^6cells] | Structure (SMILES)
1.3 | 0.43 | – | – | – | CC(C)c1c(C(=O)Nc2ccccc2)c(-c2ccccc2)c(-c2ccc(F)cc2)n1CC[C@@H](O)C[C@@H](O)CC(=O)O [ATORVASTATIN]
4.7 | – | – | – | – | CC(C)(C(=O)O)c1ccc(C(O)CCCN2CCC(C(O)(c3ccccc3)c3ccccc3)CC2)cc1 (stereo unspecified) [FEXOFENADINE]
